From ChEMBL document CHEMBL5252540, “3-Aroyl-1,4-diarylpyrroles Inhibit Chronic Myeloid Leukemia Cell Growth through an Interaction with Tubulin” (ACS Med Chem Lett, 2017)
pIC50: −log10 of the molar value. Where a name gives a salt, the structure may show the parent alone.

What was measured:
MCF7 = experiment: Cytotoxicity against human MCF7 cells assessed as cell growth inhibition incubated for 3 days by trypan blue exclusion assay; assay type: functional, cell-based; conditions: MCF7, 72 h
How it was run: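 MCF-7 human breast carcinoma cells; growth inhibition; triplicate experiments.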

Tubulin = experiment: Inhibition of tubulin (unknown origin) polymerization preincubated for 15 mins followed by GTP addition by turbidity based spectrophotometer analysis; assay type: protein-complex assay, Homo sapiens
Tubulin (Homo sapiens) = Tubulin (Homo sapiens) (UniProt P68371+Q9H4B7+P0DPH7+P68366+Q13509+Q71U36+P04350+Q3ZCM7+P07437+P68363+Q9BQE3+Q6PEY2+Q13885+Q9BVA1+Q9BUF5); experiment: Inhibition of [3H]colchicine binding to tubulin (unknown origin) at 5 uM incubated for 10 mins relative to control; assay type: protein-complex assay
LAMA-84 [1] = experiment: Antiproliferative activity against human LAMA-84 cells assessed as cell growth inhibition incubated for 48 hrs by MTT assay; conditions: LAMA-84, 48 h
LAMA-84 [2] = experiment: Antiproliferative activity against human LAMA-84 cells overexpressing BCR/ABL assessed as cell growth inhibition
OVCAR-8 = experiment: Cytotoxicity against human OVCAR-8 cells assessed as cell growth inhibition incubated for 3 days by trypan blue exclusion assay; assay type: functional, cell-based; conditions: OVCAR-8, 72 h
NCI/ADR-RES = experiment: Cytotoxicity against human NCI/ADR-RES cells overexpressing p-glycoprotein assessed as cell growth inhibition incubated for 3 days by trypan blue exclusion assay; assay type: functional, cell-based; conditions: 72 h

| pIC50 (Tubulin) | inhibition (Tubulin (Homo sapiens)) | Structure (SMILES) | pIC50 (MCF7) | pIC50 (LAMA-84 [1]) | pIC50 (LAMA-84 [2]) | pIC50 (OVCAR-8) | pIC50 (NCI/ADR-RES) |
| --- | --- | --- | --- | --- | --- | --- | --- |
| 5.96 | 66% | COc1cc(C(=O)c2cn(-c3ccccc3)cc2-c2ccccc2)cc(OC)c1OC | 7.46 | – | – | – | – |
| 6.06 | 79% | COc1cc(C(=O)c2cn(-c3ccc(C)cc3)cc2-c2ccccc2)cc(OC)c1OC | 7.52 | – | – | – | – |
| – | – | Cc1ccc(NC(=O)c2ccc(CN3CCN(C)CC3)cc2)cc1Nc1nccc(-c2cccnc2)n1 [IMATINIB MESYLATE] | – | 7.00 | 7.00 | – | – |
| 6.24 | 72% | COc1cc(C(=O)c2cn(-c3ccccc3)cc2-c2ccccc2F)cc(OC)c1OC | 7.52 | – | – | – | – |
| 6.12 | 47% | COc1cc(C(=O)c2cn(-c3ccccc3)cc2-c2ccc(F)cc2)cc(OC)c1OC | 7.11 | – | – | – | – |
| 5.80 | 5.7% | COc1cc(C(=O)c2cn(-c3ccccc3)cc2-c2cccc(C)c2)cc(OC)c1OC | 6.35 | – | – | – | – |
| 6.41 | 57% | COc1cc(C(=O)c2cn(-c3ccccc3)cc2-c2cccc(N)c2)cc(OC)c1OC | 7.55 | – | – | 6.72 | 6.96 |
| 5.89 | 62% | COc1cc(C(=O)c2cn(-c3ccc(F)cc3)cc2-c2ccccc2)cc(OC)c1OC | 7.82 | – | – | 6.74 | 6.96 |
